Measured values published in ChEMBL document CHEMBL1141604, “Benzenesulfonamide indole inhibitors of cytosolic phospholipase A2alpha: optimization of in vitro potency and rat pharmacokinetics for oral efficacy” (Bioorg Med Chem, 2008).

Assays:
[1] = Inhibition of cPLA2-alpha in Sprague-Dawley rat whole blood assay in presence of A23187; type: tissue-based
Summary of the method: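 Heparinized blood from male Sprague-Dawley rats, taken by cardiac puncture. Preincubated 15 min at 37 °C with compound in DMSO, then stimulated 10 min at 37 °C with 5 µM A23187 (final). Stopped with 20 mM EDTA; plasma precipitated with cold methanol at −80 °C. TXB2 measured by immunoassay; IC50 values averaged from at least two independent runs.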

[2] = Oral bioavailability in Sprague-Dawley rat at 25 mg/kg administered through MC/TW formulation; type: ADME, organism-based; conditions: in vivo
Summary of the method: (§1)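 Overnight-fasted male Sprague-Dawley rats (n = 3) gavaged in MC/TW or Phosal vehicle; compound at 37.5 mg/mL, diluted with water, dosed at 4 mL/kg. Jugular blood taken over 24 h; plasma analysed by LC/MS/MS. F calculated as the dose-normalized oral/iv AUC ratio, iv reference 2 mg/kg.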

[3] = Clearance in Sprague-Dawley rat at 2 mg/kg, iv; type: ADME, organism-based; set-up: dose 2 mg/kg, route intravenous; conditions: in vivo
Summary of the method: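 Male Sprague-Dawley rats, 200–300 g, n = 3, given a single 2 mg/kg tail-vein bolus in 50% PEG-400/50% DMSO. Blood drawn via jugular cannula over 24 h and plasma acidified with HCl. Plasma levels measured by LC/MS/MS after acetonitrile precipitation with internal standard; quantitation limit 5 ng/mL. Clearance from non-compartmental analysis.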

[4] = Inhibition of human cPLA2-alpha assessed as cleavage of 7-hydroxycoumarinyl-gamma-linolenate
Summary of the method: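 Substrate 90 µM GLU with 120 µM DTPC. Compounds in DMSO tested in duplicate. Fluorescence (ex 355/em 460 nm) read every 4 min for 84 min; inhibition from slope. IC50 averaged from at least two independent runs.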

[5] = Clearance in Beagle dog at 2 mg/kg, iv; type: ADME, organism-based, Canis lupus familiaris; set-up: dose 2 mg/kg, route intravenous; conditions: in vivo
Summary of the method: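 Male Beagle dogs, 8.5–13.0 kg, n = 3, fasted overnight, given 2 mg/kg iv in 20% DMSO/80% PEG-200. Saphenous blood sampled over 24 h and plasma acidified to about pH 4. Analysed by LC/MS/MS with internal standard. Clearance by non-compartmental methods.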

[6] = Oral bioavailability in Beagle dog at 50 mg/kg administered through MC/TW formulation; type: ADME, organism-based, Canis lupus familiaris; conditions: in vivo
Summary of the method: (§2)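 Fasted male Beagle dogs (n = 3) dosed orally in MC/TW or Phosal formulation, volume 4 or 6 mL/kg. Saphenous plasma collected over 24 h and measured by LC/MS/MS. F calculated as the dose-normalized oral/iv AUC ratio against 2 mg/kg iv.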

[7] = Oral bioavailability in Beagle dog at 50 mg/kg administered through Phosal formulation; type: ADME, organism-based, Canis lupus familiaris; conditions: in vivo; summary of the method: as §2
[8] = Oral bioavailability in Sprague-Dawley rat at 25 mg/kg administered through Phosal formulation; type: ADME, organism-based; conditions: in vivo; summary of the method: as §1
[9] = Oral bioavailability in Sprague-Dawley rat at 5 mg/kg administered through MC/TW formulation; type: ADME, organism-based; conditions: in vivo; summary of the method: as §1
[10] = Oral bioavailability in Sprague-Dawley rat at 10 mg/kg administered through Phosal formulation; type: ADME, organism-based; conditions: in vivo

SMILES | IC50 [1] [nM] | bioavailability [2] [%] | clearance [3] [mL/min/kg] | IC50 [4] [nM] | clearance [5] [mL/min/kg] | bioavailability [6] [%] | bioavailability [7] [%] | bioavailability [8] [%] | bioavailability [9] [%] | bioavailability [10] [%]
O=C(O)c1ccc(OCCc2c(CCNS(=O)(=O)c3c(Cl)cccc3Cl)n(C(c3ccccc3)c3ccccc3)c3ccc(Cl)cc23)cc1 | 210 | 2.9 | 16.3 | 260 | – | – | – | – | – | –
Cc1ccccc1S(=O)(=O)NCCc1c(CCOc2ccc(C(=O)O)cc2)c2cc(Cl)ccc2n1C(c1ccccc1)c1ccccc1 | 160 | – | 61 | 340 | – | – | – | – | – | –
O=C(O)c1ccc(OCCc2c(CCNS(=O)(=O)Cc3ccc(Cl)c(Cl)c3)n(C(c3ccccc3)c3ccccc3)c3ccc(Cl)cc23)cc1 [ECOPLADIB] | 160 | 6 | – | – | – | – | – | – | – | –
O=C(O)c1ccc(CCCc2c(CCNS(=O)(=O)c3ccccc3Cl)n(C(c3ccccc3)c3ccccc3)c3ccc(Cl)cc23)cc1 | 200 | 13.7 | 9.4 | 100 | – | – | – | – | – | –
O=C(O)c1ccc(OCCc2c(CCNS(=O)(=O)c3ccccc3Br)n(C(c3ccccc3)c3ccccc3)c3ccc(Cl)cc23)cc1 | 320 | < 0.2 | 3.1 | 520 | – | – | – | – | – | –
O=C(O)c1ccc(OCCc2c(CCNS(=O)(=O)c3ccccc3)n(C(c3ccccc3)c3ccccc3)c3ccc(Cl)cc23)cc1 | 1000 | – | 73 | 3000 | – | – | – | – | – | –
O=C(O)c1ccc(OCCc2c(CCNS(=O)(=O)c3cccc(-c4ccccc4)c3)n(C(c3ccccc3)c3ccccc3)c3ccc(Cl)cc23)cc1 | 600 | – | – | 570 | – | – | – | – | – | –
COc1ccccc1S(=O)(=O)NCCc1c(CCCc2ccc(C(=O)O)cc2)c2cc(Cl)ccc2n1C(c1ccccc1)c1ccccc1 | 200 | 7.8 | 10.7 | 100 | – | – | – | – | – | –
O=C(O)c1ccc(OCCc2c(CCNS(=O)(=O)c3ccccc3OC(F)(F)F)n(C(c3ccccc3)c3ccccc3)c3ccc(Cl)cc23)cc1 | 360 | 15.4 | 12.4 | 350 | – | – | – | – | – | –
O=C(O)c1ccc(OCCc2c(CCNS(=O)(=O)c3ccccc3Cl)n(C(c3ccccc3)c3ccccc3)c3ccc(Cl)cc23)cc1 | 550 | 39 | 31 | 400 | – | – | – | – | – | –
O=C(O)c1ccc(CCCc2c(CCNS(=O)(=O)c3ccccc3OC(F)(F)F)n(C(c3ccccc3)c3ccccc3)c3ccc(Cl)cc23)cc1 | 200 | 4.6 | 5.2 | 100 | – | – | – | – | – | –
O=C(O)c1ccc(CCCc2c(CCNS(=O)(=O)c3cccc(-c4ccccc4)c3)n(C(c3ccccc3)c3ccccc3)c3ccc(Cl)cc23)cc1 | 220 | – | – | 180 | – | – | – | – | – | –
O=C(O)c1ccc(CCCc2c(CCNS(=O)(=O)c3ccccc3F)n(C(c3ccccc3)c3ccccc3)c3ccc(Cl)cc23)cc1 | 220 | 4 | 8.8 | 190 | – | – | – | – | – | –

Now those with a lower IC50 [1], led by results:

IC50 [1] [nM] | bioavailability [2] [%] | clearance [3] [mL/min/kg] | IC50 [4] [nM] | clearance [5] [mL/min/kg] | bioavailability [6] [%] | bioavailability [7] [%] | bioavailability [8] [%] | bioavailability [9] [%] | bioavailability [10] [%] | SMILES
150 | 6 | 28 | 600 | – | – | – | – | – | – | O=C(O)c1ccc(OCCc2c(CCNS(=O)(=O)c3ccccc3F)n(C(c3ccccc3)c3ccccc3)c3ccc(Cl)cc23)cc1
150 | < 0.1 | 4.5 | 110 | – | – | – | – | – | – | O=C(O)c1ccc(OCCc2c(CCNS(=O)(=O)c3ccccc3-c3ccccc3)n(C(c3ccccc3)c3ccccc3)c3ccc(Cl)cc23)cc1
150 | 3 | 15.3 | 180 | – | – | – | – | – | – | O=C(O)c1ccc(OCCc2c(CCNS(=O)(=O)c3c(F)cccc3C(F)(F)F)n(C(c3ccccc3)c3ccccc3)c3ccc(Cl)cc23)cc1
120 | 3.9 | – | 110 | – | – | – | – | – | – | O=C(O)c1ccc(OCCc2c(CCNS(=O)(=O)Cc3ccccc3)n(C(c3ccccc3)c3ccccc3)c3ccc(Cl)cc23)cc1
120 | 1.9 | 6.5 | 100 | – | – | – | – | – | – | O=C(O)c1ccc(CCCc2c(CCNS(=O)(=O)c3ccccc3Br)n(C(c3ccccc3)c3ccccc3)c3ccc(Cl)cc23)cc1
100 | 3.8 | 8.5 | 60 | – | – | – | – | – | – | O=C(O)c1ccc(CCCc2c(CCNS(=O)(=O)c3c(Cl)cccc3Cl)n(C(c3ccccc3)c3ccccc3)c3ccc(Cl)cc23)cc1
95 | 8.6 | 10.3 | 90 | – | – | – | – | – | – | Cc1ccccc1S(=O)(=O)NCCc1c(CCCc2ccc(C(=O)O)cc2)c2cc(Cl)ccc2n1C(c1ccccc1)c1ccccc1
95 | 6 | 6.1 | 100 | – | – | – | – | – | – | Cc1cccc(C)c1S(=O)(=O)NCCc1c(CCOc2ccc(C(=O)O)cc2)c2cc(Cl)ccc2n1C(c1ccccc1)c1ccccc1
80 | – | 13 | 40 | – | – | – | – | 3.8 | 7.2 | O=C(O)c1ccc(CCCc2c(CCNS(=O)(=O)Cc3ccccc3)n(C(c3ccccc3)c3ccccc3)c3ccc(Cl)cc23)cc1
75 | 1.3 | 10.5 | 47 | – | – | – | – | – | – | Cc1cccc(C)c1S(=O)(=O)NCCc1c(CCCc2ccc(C(=O)O)cc2)c2cc(Cl)ccc2n1C(c1ccccc1)c1ccccc1
70 | 1 | – | 40 | – | – | – | 6 | – | – | O=C(O)c1ccc(CCCc2c(CCNS(=O)(=O)Cc3ccc(Cl)c(Cl)c3)n(C(c3ccccc3)c3ccccc3)c3ccc(Cl)cc23)cc1 [EFIPLADIB]
60 | 0.4 | 2.3 | 40 | – | – | – | – | – | – | O=C(O)c1ccc(CCCc2c(CCNS(=O)(=O)c3ccccc3-c3ccccc3)n(C(c3ccccc3)c3ccccc3)c3ccc(Cl)cc23)cc1
60 | < 0.1 | 18.6 | 180 | – | – | – | – | – | – | COc1ccccc1S(=O)(=O)NCCc1c(CCOc2ccc(C(=O)O)cc2)c2cc(Cl)ccc2n1C(c1ccccc1)c1ccccc1
30 | 1 | 4 | 14 | 0.6 | 0.08 | 1.5 | 3.5 | – | – | Cc1cccc(C)c1CS(=O)(=O)NCCc1c(CCCc2ccc(C(=O)O)cc2)c2cc(Cl)ccc2n1C(c1ccccc1)c1ccccc1
